Article PMC6034632 (Science translational medicine, 2017)
*1 amine or outer side, *2 acyl side, *3 side chain or, on linkers, in order; H or OH if unused. Where a SMILES comes first, the peptide text is derived from it. Bridges are numbered along the chain shown (N, C = ends). [ ]: non-standard residue; d: D form. The star is where a group is joined. Leu(3R-OH,Nα-propionyl) = CCC(=O)N[C@H](C(=O)*)[C@H](O)C(C)C; X1 = CC(C)[C@@H](O[*:3])[C@H](N[*:1])C(=O)[*:2]; NMeT = CN[C@H](C(=O)O)[C@@H](C)O; dPhLac = O=C(O)[C@H](O)Cc1ccccc1; NMeA = CN[C@@H](C)C(=O)O; NMeDha = C=C(NC)C(=O)O

How the values were obtained:
[1] = tested on: NK1R endocytosis in HEK293 cells; assay: BRET assay of SP-induced NK1R endocytosis; format: cell-based, human; settings: SP 1 or 10 nM
How it was run: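 NK1R C-terminally fused to RLUC8 was co-expressed in HEK293 cells with Venus-tagged KRAS (plasma membrane marker) or RAB5A (early endosome marker). Receptor proximity to each compartment was tracked as SP-induced BRET over time. Observations were in triplicate, n ≥ 3 experiments.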

[2] = tested on: nuclear ERK activity (NK1R, HEK293 cells); assay: FRET biosensor NucEKAR, SP-induced nuclear ERK activity; format: cell-based, human; settings: for SP stimulation of nuclear ERK: SP 1 nM, HEK293, NucEKAR
How it was run: (§1)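 HEK293 cells expressed NK1R plus a genetically encoded FRET biosensor targeted to the cytosol, nucleus or plasma membrane (ERK, PKC or cAMP sensors). Ratiometric imaging followed time courses after SP, with the maximal signal set by a positive control. Responses were integrated as area under the curve.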

[3] = tested on: cytosolic PKC activity (NK1R, HEK293 cells); assay: FRET biosensor CytoCKAR, SP-induced cytosolic PKC activity; format: cell-based, human; settings: SP 1 nM
How it was run: as §1

[4] = tested on: cytosolic cAMP (NK1R, HEK293 cells); assay: FRET biosensor CytoEpac2, SP-induced cytosolic cAMP; format: cell-based, human; settings: SP 1 nM
How it was run: as §1

[5] = tested on: NK1R-positive neurons in lamina I of the dorsal horn; assay: Cell-attached patch clamp recordings of SP-induced firing in spinal cord slices; format: cell-based, rat; settings: for reduction of number of SP-stimulated action potentials: compared to controls; for inhibition of SP-induced firing time of lamina I neurons: slices preincubated with inhibitor, versus vehicle control
How it was run: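 Cell-attached patch clamp recordings were made from second-order lamina I neurons in rat spinal cord slices. SP was applied at 1 μM for 2 min, then washed out. Slices were exposed to test compound for 60 min, washed, and challenged with SP 60 min later. Firing rate was taken as events per 2 min normalized to the 2-min rate, and duration as time to the last action potential. Six to 7 neurons per group.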

[6] = tested on: capsaicin-induced mechanical allodynia; format: in vivo, mouse; settings: mice, intrathecal injection 3 hours before intraplantar capsaicin
NK1R (HEK-NK1R cells) = NK1R (HEK-NK1R cells) (Homo sapiens, UniProt P25103); assay: SP-stimulated Ca2+ signaling; format: cell-based; settings: 10 nM antagonist
Chain of NK1R (HEK-NK1R cells) (P25103 whole entry, species assumed): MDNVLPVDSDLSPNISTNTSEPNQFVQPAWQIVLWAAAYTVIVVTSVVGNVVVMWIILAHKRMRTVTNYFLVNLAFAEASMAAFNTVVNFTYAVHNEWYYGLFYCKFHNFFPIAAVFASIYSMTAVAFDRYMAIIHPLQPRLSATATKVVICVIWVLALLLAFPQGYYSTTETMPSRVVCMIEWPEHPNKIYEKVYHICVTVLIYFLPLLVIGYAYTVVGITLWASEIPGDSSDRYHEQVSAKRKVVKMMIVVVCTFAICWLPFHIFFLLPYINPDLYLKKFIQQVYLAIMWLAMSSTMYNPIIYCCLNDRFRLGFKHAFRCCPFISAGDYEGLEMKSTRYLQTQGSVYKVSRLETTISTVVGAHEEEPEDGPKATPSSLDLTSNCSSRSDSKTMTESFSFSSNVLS

HEK-NK1R cells = assay: Endocytosis of fluorescent Alexa Fluor 568–SP; format: cell-based, human
[7] = tested on: cytosolic ERK activity (NK1R, HEK293 cells); assay: FRET biosensor CytoEKAR, SP-induced cytosolic ERK activity; format: cell-based, human; settings: SP 1 nM
How it was run: as §1

[8] = tested on: plasma membrane cAMP (NK1R, HEK293 cells); assay: FRET biosensor pmEpac2, SP-induced plasma membrane cAMP; format: cell-based, human; settings: SP 1 nM
How it was run: as §1

[9] = tested on: plasma membrane PKC activity (NK1R, HEK293 cells); assay: FRET biosensor pmCKAR, plasma membrane PKC activity; format: cell-based, human; settings: SP 1 nM
How it was run: as §1

[10] = tested on: SP and CGRP release from dorsal spinal cord; assay: Capsaicin-stimulated neuropeptide release from segments of dorsal spinal cord; settings: segments of mouse dorsal spinal cord, n = 6 experiments
[11] = tested on: pERK in lamina I/II dorsal horn neurons; assay: Capsaicin-stimulated ERK phosphorylation in dorsal horn neurons in vivo; settings: rat, intrathecal inhibitor, intraplantar capsaicin
[12] = tested on: contralateral paw withdrawal; settings: mouse, in vivo
[13] = tested on: formalin nocifensive response; assay: Nocifensive behavior after intraplantar formalin; format: in vivo, mouse; settings: mice, intrathecal endocytosis inhibitors
motor behavior = settings: mouse, in vivo
PKCα = settings: cited from earlier work
[14] = Degradation by membranes prepared from spinal cord; format: in vitro ADME, mouse
[15] = tested on: CFA-induced mechanical hyperalgesia; assay: CFA-induced mechanical hyperalgesia, von Frey; format: in vivo, mouse; settings: mice, intrathecal 36 hours after intraplantar CFA
How it was run: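 Mice received intraplantar CFA; 36 hours later test compound was given intrathecally. Mechanical hyperalgesia was read as von Frey filament withdrawal responses of the CFA-injected paw over the following hours. Groups were compared to control by ANOVA with Dunnett's test.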

[16] = tested on: NK1R-IR in lamina I neurons; assay: NK1R endocytosis in spinal neurons in vivo after intraplantar capsaicin; settings: rat, intraplantar capsaicin alone (vehicle-treated control 80.7 ± 1.6), 10 min
[17] = tested on: NK1R-IR endocytosis in spinal neurons; assay: SP-induced NK1R-IR endocytosis in spinal cord slices; format: cell-based; settings: rat spinal cord slices, SP 1 μM 5 min
lamina I/IIo neurons = assay: EPSC induced by primary afferent stimulation; format: cell-based; settings: n = 11 neurons
[18] = tested on: capsaicin-evoked mechanical allodynia; assay: Capsaicin-evoked mechanical allodynia in rat; format: in vivo; settings: intrathecal
[19] = tested on: HEK293 / HEK-NK1R-GFP cells; assay: Uptake and trafficking of tripartite probes; format: cell-based, human; settings: effect of dynamin inhibitor
How it was run: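 HEK293 or HEK-NK1R–GFP cells were incubated with Cy5-labelled cholestanol-conjugated probes, either continuously for 4 hours or as a 30 or 60 min pulse, washed and recovered 4 hours. NK1R-GFP cells received SP to drive receptor endocytosis. Localization to plasma membrane and RAB5A-RFP– or NK1R-GFP–positive endosomes was imaged, with or without dynamin inhibitor.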

[20] = rat spinal cord slices, SP 1 μM 2 min

## C=C1C(=O)N[C@@H](C)C(=O)N(C)[C@@H](C)C(=O)N[C@@H]([C@H](OC(=O)[C@@H](NC(=O)CC)[C@H](O)C(C)C)C(C)C)C(=O)N(C)[C@@H]([C@@H](C)OC)C(=O)O[C@H](C(C)C)[C@H](NC(C)=O)C(=O)O[C@H](Cc2ccccc2)C(=O)N1C [UBO-QIC] (Ac-[X1][dPhLac][NMeDha]A[NMeA][X1](Leu(3R-OH,Nα-propionyl))[NMeT](Me); ester 1-C)
[1]
  SP-induced NK1R endocytosis: did not affect NK1R endocytosis
[2]
  SP stimulation of nuclear ERK: prevented SP activation of nuclear ERK
[3]
  SP stimulation of cytosolic PKC: prevented activation of cytosolic PKC
[4]
  SP stimulation of cytosolic cAMP: prevented SP generation of cytosolic cAMP

## N#CC(=C(/N)Sc1ccccc1N)/C(C#N)=C(/N)Sc1ccccc1N [U0126]
[5]
  reduction of number of SP-stimulated action potentials: 84 ± 5%
  inhibition of SP-induced firing time of lamina I neurons: 67.5 ± 8.3%

## FC(F)(F)c1cc(CO[C@H]2CCCN[C@H]2c2ccccc2)cc(C(F)(F)F)c1 [L-733,060]
[6]
  capsaicin-evoked mechanical allodynia: antinociceptive only at 1 hour
NK1R (HEK-NK1R cells)
  % inhibition against 1 nM SP, Ca2+ signaling: 40.8 ± 8.9%

## O=C1NC(=NS(=O)(=O)c2cccc3ccccc23)S/C1=C\c1ccc(Br)cc1 [PS2, Pitstop-2]
[1]
  SP-induced NK1R endocytosis: inhibited NK1R endocytosis
HEK-NK1R cells
  endocytosis of fluorescent Alexa Fluor 568–SP: inhibited endocytosis
[2]
  SP stimulation of nuclear ERK: abolished
[3]
  SP stimulation of cytosolic PKC: abolished
[4]
  SP stimulation of cytosolic cAMP: abolished
[7]
  SP activation of cytosolic ERK: did not affect
[8]
  SP activation of plasma membrane cAMP: did not affect
[9]
  plasma membrane PKC activity: amplified plasma membrane PKC activity
[10]
  capsaicin-stimulated release of SP or CGRP: did not affect
[11]
  capsaicin-stimulated ERK activation in spinal neurons: prevented capsaicin-stimulated ERK activation
[12]
  withdrawal responses of the contralateral paw: did not affect
[13]
  nocifensive response to intraplantar formalin: blunted both the early (noninflammatory) and late (inflammatory) phases
Motor behavior
  rotarod latency: did not affect

## CN(C)CCCn1cc(C2=C(c3c[nH]c4ccccc34)C(=O)NC2=O)c2ccccc21 [GF109203X]
[4]
  SP stimulation of cytosolic cAMP: prevented SP generation of cytosolic cAMP
[5]
  reduction of number of SP-stimulated action potentials: 61 ± 15%
  inhibition of SP-induced firing time of lamina I neurons: 56.8 ± 8.2%
PKCα
  inhibiting PKCα: 4 % control

## substance P [SP]
[14]
  degradation by spinal cord membranes: rapidly degraded

## CC(C)Oc1cccc(CC(=O)N2CCC[C@@](CC[N+]34CCC(c5ccccc5)(CC3)CC4)(c3ccc(Cl)c(Cl)c3)C2)c1.[Cl-] [SR140,333]
[2]; pulse-incubated 30 min, washed, SP 4 hours later
  SP-induced nuclear ERK (endosomal NK1R) 4 hours after pulse: unable to effectively inhibit persistent NK1R signaling in endosomes
[15]
  CFA mechanical hyperalgesia: minor

## O=C(O)CN(CCOCCOCCN(CC(=O)O)CC(=O)O)CC(=O)O [EGTA]
[3]
  SP stimulation of cytosolic PKC: prevented activation of cytosolic PKC
[4]
  SP stimulation of cytosolic cAMP: prevented SP generation of cytosolic cAMP

## COc1cc(CNC(=O)CCCC/C=C/C(C)C)ccc1O [capsaicin]
[16]
  % NK1R-IR within 0.5 μm of plasma membrane: 42.1 ± 5.6%

## O=C(N/N=C/c1cc(O)c(O)cc1O)c1cc2ccccc2cc1O [Dy4, Dyngo-4a]
[1]
  SP-induced NK1R endocytosis: inhibited NK1R endocytosis
HEK-NK1R cells
  endocytosis of fluorescent Alexa Fluor 568–SP: inhibited endocytosis
[2]
  SP stimulation of nuclear ERK: abolished
[3]
  SP stimulation of cytosolic PKC: abolished
[4]
  SP stimulation of cytosolic cAMP: abolished
[7]
  SP activation of cytosolic ERK: did not affect
[8]
  SP activation of plasma membrane cAMP: did not affect
[9]
  plasma membrane PKC activity: amplified plasma membrane PKC activity
[5]; [20]
  initial onset of SP-induced firing: did not affect the initial onset
  sustained SP-induced firing (firing rate and firing time): prevented the sustained response
[5]; rat spinal cord slices, SP 1 μM 2 min, endocytosis inhibitor
  SP-induced firing rate (events per 2 min, normalized to rate at 2 min): 342.1 ± 120.7 events per 2 min
[17]
  SP-stimulated NK1R-IR endocytosis in spinal neurons: inhibited NK1R endocytosis
Lamina I/IIo neurons
  generation of excitatory postsynaptic currents (EPSCs): did not affect
[10]
  capsaicin-stimulated release of SP or CGRP: did not affect
[11]
  capsaicin-stimulated ERK activation in spinal neurons: prevented capsaicin-stimulated ERK activation
[12]
  withdrawal responses of the contralateral paw: did not affect
[18]
  capsaicin-evoked mechanical allodynia in rat: inhibited capsaicin-evoked mechanical allodynia
[13]
  nocifensive response to intraplantar formalin: blunted both the early (noninflammatory) and late (inflammatory) phases
[19]
  uptake of Chol-conjugated tripartite probes: inhibited uptake
Motor behavior
  rotarod latency: did not affect

## COc1ccc2c(c1)CC[C@@H]1[C@@H]2CC[C@]2(C)[C@@H](NCCCCCCN3C(=O)C=CC3=O)CC[C@@H]12 [U73122]
[3]
  SP stimulation of cytosolic PKC: prevented activation of cytosolic PKC
